Data reported in ChEMBL document CHEMBL5678805, “Intermittent administration of MEK inhibitor GDC-0973 plus PI3K inhibitor GDC-0941 triggers robust apoptosis and tumor growth inhibition” (Cancer Res, 2012).
The source made the active and inactive calls. No cut-off for these calls is given here.

Assays:
[1] = biological target: Ephrin type-B receptor 4 (Homo sapiens, UniProt P54760); assay: Inhibition of EphB4 (unknown origin)
[2] = tested on: 888-mel; assay: Inhibition of ERK phosphorylation in human 888-mel cells preincubated for 24 hrs followed by compound washout and measured after 2 hrs in presence of 4-(2-(1H-indazol-4-yl)-6-((4-(methylsulfonyl)piperazin-1-yl)methyl)thieno[3,2-d]pyrimidin-4-yl)morpholine by immunoblotting analysis; type: cell-based
In short: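 The medium was then exchanged to remove compound. Lysates were prepared 2 and 24 h after washout and immunoblotted for cleaved PARP, p-AKT and p-ERK using HRP secondary antibody and ECL.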

[3] = tested on: FaDu; assay: Antitumor activity against human FaDu cells harboring SMAD4 del/TP53 R248L/CDKN2A mutant xenografted in mouse assessed as tumor growth inhibition at 5 mg/kg, po; type: functional; details: read-out: TGI
In short: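 Single-agent dose ranging in human tumor xenograft mice at 2.5, 5 or 10 mg/kg oral. Tumor volume was measured by caliper as (L×W×W)/2. %TGI = 100×[1 − AUC(treatment/d)/AUC(vehicle/d)] from the fitted growth curve per dose group, relative to vehicle.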

[4] = tested on: RPMI-7951; assay: Antiproliferative activity against human RPMI-7951 cells assessed reduction in cell viability incubated for 4 days in presence of 4-(2-(1H-indazol-4-yl)-6-((4-(methylsulfonyl)piperazin-1-yl)methyl)thieno[3,2-d]pyrimidin-4-yl)morpholine by celltiter-glo assay; type: functional; details: time 4 day
In short: (§1)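 4-day CellTiter-Glo viability read-out on melanoma lines, cells exposed to increasing concentrations of each inhibitor alone and in combination.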

[5] = biological target: Tyrosine-protein kinase SYK (Homo sapiens, UniProt P43405); assay: Inhibition of SYK (unknown origin)
[6] = biological target: Serine/threonine-protein kinase B-raf (Homo sapiens, UniProt P15056, V600E); assay: Inhibition of B-RAF V600E (unknown origin)
Sequence of Serine/threonine-protein kinase B-raf (P15056 2-766 V600E limits assumed): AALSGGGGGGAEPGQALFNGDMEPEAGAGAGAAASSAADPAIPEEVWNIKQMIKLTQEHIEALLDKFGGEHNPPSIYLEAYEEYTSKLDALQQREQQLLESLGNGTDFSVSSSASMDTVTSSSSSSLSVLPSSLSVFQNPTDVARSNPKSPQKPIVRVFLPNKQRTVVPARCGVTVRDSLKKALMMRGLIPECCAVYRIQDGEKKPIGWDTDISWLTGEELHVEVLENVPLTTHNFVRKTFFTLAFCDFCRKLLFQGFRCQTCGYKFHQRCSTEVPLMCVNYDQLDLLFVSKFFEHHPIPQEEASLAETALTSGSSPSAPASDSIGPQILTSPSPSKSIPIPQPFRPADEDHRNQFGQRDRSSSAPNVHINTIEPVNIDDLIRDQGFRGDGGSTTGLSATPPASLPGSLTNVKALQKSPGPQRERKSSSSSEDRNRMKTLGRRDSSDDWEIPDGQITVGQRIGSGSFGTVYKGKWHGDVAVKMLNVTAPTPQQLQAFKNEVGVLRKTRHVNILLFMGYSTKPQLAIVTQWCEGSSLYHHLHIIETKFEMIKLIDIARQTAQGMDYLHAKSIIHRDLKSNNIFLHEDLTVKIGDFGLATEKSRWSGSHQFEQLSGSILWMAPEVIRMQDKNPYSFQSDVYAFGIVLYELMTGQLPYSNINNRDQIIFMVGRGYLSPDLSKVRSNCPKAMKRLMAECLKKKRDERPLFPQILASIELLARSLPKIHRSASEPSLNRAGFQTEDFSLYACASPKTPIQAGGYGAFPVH

[7] = Antitumor activity against human A375.X1 cells xenografted in mouse assessed as tumor growth inhibition at 3 mg/kg, po administered once a day for 21 days; type: functional; details: A375.X1, 504 h, read-out: TGI, time 21 day
In short: (§2)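 Human tumor xenografts in mice. Drugs given orally, as single agents or combined with the PI3K inhibitor. Schedules were daily (QD) or every third day (Q3D) over 21 days. Tumor volume was measured by caliper as (L×W×W)/2. %TGI = 100×[1 − AUC(treatment/d)/AUC(vehicle/d)] from fitted growth curves, with group means. Tumor lysates were immunoblotted for pS6.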

[8] = tested on: 888-mel; assay: Antiproliferative activity against human 888-mel cells assessed reduction in cell viability incubated for 4 days in presence of 4-(2-(1H-indazol-4-yl)-6-((4-(methylsulfonyl)piperazin-1-yl)methyl)thieno[3,2-d]pyrimidin-4-yl)morpholine by celltiter-glo assay; type: functional; details: time 4 day; in short: as §1
[9] = tested on: A2058; assay: (§3) Antitumor activity against human A2058 cells harboring BRAF V600E/PTEN deletion mutant xenografted in mouse assessed as increase in Bim level at 15 mg/kg, po administered every third day for 21 days and measured after 72 hrs post dose in presence of 4-(2-(1H-indazol-4-yl)-6-((4-(methylsulfonyl)piperazin-1-yl)methyl)thieno[3,2-d]pyrimidin-4-yl)morpholine by Western blot analysis; type: functional, organism-based; details: time 576.0 hrs
[10] = tested on: NCI-H460; assay: Antitumor activity against human NCI-H460 cells harboring KRAS Q61H/PIK3CA E545K/LKB1 Q37/CDKN2A mutant xenografted in mouse assessed as tumor growth inhibition at 10 mg/kg, po; type: functional; details: read-out: TGI
In short: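 Human tumor xenografts in mice were dosed orally at the indicated mg/kg. Tumor volume was measured with calipers as (L×W×W)/2. %TGI = 100 × [1 − (AUC treatment/d)/(AUC vehicle/d)], using the area under the fitted tumor-growth curve per day for each dose group relative to vehicle.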

[11] = biological target: Serine/threonine-protein kinase MARK2 (Homo sapiens, UniProt Q7KZI7); assay: Inhibition of EMK1 (unknown origin)
Sequence of Serine/threonine-protein kinase MARK2 (Q7KZI7 whole entry): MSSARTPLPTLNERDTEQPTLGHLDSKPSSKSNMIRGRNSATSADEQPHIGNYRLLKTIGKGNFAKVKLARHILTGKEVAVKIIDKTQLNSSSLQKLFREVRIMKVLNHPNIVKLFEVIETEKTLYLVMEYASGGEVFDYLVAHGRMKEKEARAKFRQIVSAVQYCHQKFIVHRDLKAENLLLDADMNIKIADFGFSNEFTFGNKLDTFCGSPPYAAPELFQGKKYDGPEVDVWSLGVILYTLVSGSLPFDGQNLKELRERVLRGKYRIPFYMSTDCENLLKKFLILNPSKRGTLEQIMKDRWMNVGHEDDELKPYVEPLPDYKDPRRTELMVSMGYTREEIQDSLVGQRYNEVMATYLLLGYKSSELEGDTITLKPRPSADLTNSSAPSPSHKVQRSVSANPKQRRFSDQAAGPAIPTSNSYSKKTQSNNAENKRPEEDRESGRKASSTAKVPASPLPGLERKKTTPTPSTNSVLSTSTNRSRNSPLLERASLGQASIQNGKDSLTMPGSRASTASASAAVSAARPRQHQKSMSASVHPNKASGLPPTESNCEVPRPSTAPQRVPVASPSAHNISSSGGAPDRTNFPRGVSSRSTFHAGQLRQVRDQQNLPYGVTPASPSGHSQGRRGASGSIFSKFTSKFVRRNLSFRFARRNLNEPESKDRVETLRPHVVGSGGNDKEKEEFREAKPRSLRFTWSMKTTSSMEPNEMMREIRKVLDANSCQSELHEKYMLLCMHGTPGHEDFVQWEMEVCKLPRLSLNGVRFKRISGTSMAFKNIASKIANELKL

[12] = tested on: A2058; assay: Antitumor activity against human A2058 cells xenografted in mouse assessed as tumor growth inhibition at 15 mg/kg, po administered every third day for 21 days in presence of 4-(2-(1H-indazol-4-yl)-6-((4-(methylsulfonyl)piperazin-1-yl)methyl)thieno[3,2-d]pyrimidin-4-yl)morpholine; type: functional; details: A2058, 504 h, time 21 day, read-out: TGI; in short: as §2
[13] = biological target: Vascular endothelial growth factor receptor 2 (Homo sapiens, UniProt P35968); assay: Inhibition of KDR (unknown origin)
Sequence of Vascular endothelial growth factor receptor 2 (P35968 whole entry): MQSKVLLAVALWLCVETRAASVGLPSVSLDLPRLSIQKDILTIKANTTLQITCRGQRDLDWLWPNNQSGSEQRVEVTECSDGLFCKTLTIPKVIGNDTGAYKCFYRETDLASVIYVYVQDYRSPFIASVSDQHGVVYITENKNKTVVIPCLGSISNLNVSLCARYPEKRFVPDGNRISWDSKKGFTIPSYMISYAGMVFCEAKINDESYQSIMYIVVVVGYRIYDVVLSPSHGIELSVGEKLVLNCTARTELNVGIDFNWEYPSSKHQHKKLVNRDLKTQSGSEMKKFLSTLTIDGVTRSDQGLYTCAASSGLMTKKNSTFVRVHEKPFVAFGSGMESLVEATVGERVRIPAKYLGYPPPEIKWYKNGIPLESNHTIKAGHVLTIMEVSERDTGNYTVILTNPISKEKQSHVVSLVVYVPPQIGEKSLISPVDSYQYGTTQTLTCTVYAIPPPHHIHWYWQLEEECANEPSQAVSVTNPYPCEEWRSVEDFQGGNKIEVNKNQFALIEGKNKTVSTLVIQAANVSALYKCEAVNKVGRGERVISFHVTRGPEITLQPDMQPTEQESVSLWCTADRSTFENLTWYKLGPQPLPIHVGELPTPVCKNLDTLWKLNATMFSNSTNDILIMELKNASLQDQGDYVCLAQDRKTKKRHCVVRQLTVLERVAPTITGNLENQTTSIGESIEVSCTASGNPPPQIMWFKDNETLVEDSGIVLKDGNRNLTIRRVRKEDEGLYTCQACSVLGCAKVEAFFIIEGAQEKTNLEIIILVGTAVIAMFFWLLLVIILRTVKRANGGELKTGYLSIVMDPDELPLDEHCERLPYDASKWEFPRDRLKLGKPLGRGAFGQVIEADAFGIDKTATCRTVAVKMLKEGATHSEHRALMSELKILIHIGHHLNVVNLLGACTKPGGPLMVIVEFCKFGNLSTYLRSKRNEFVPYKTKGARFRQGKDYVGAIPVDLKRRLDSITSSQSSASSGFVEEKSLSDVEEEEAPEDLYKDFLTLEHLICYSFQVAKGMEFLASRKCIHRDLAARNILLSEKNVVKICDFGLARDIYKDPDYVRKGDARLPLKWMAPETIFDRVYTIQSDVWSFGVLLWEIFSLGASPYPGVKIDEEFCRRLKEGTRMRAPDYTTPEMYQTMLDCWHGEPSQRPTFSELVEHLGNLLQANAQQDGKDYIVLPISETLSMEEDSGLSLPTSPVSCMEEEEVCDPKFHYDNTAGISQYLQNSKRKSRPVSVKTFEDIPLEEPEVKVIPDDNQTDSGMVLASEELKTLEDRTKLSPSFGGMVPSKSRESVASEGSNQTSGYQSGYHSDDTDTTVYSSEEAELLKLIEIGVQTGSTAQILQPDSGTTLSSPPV

[14] = Antiproliferative activity against human SK-MEL-23 cells assessed reduction in cell viability incubated for 4 days in presence of 4-(2-(1H-indazol-4-yl)-6-((4-(methylsulfonyl)piperazin-1-yl)methyl)thieno[3,2-d]pyrimidin-4-yl)morpholine by celltiter-glo assay; type: functional; details: time 4 day; in short: as §1
[15] = Antitumor activity against human A375.X1 cells xenografted in mouse assessed as tumor growth inhibition at 3 mg/kg, po administered once a day for 21 days in presence of 4-(2-(1H-indazol-4-yl)-6-((4-(methylsulfonyl)piperazin-1-yl)methyl)thieno[3,2-d]pyrimidin-4-yl)morpholine; type: functional; details: A375.X1, 504 h, time 21 day, read-out: TGI; in short: as §2
[16] = tested on: Hs 695T; assay: Antiproliferative activity against human Hs 695T cells assessed reduction in cell viability incubated for 4 days in presence of 4-(2-(1H-indazol-4-yl)-6-((4-(methylsulfonyl)piperazin-1-yl)methyl)thieno[3,2-d]pyrimidin-4-yl)morpholine by celltiter-glo assay; type: functional; details: time 4 day; in short: as §1
[17] = tested on: A2058; assay: as §3, with “decrease” for “increase”, “cyclin D1” for “Bim”; type: functional, organism-based; details: time 576.0 hrs
[18] = tested on: A375.X1; assay: Antitumor activity against human A375.X1 cells xenografted in po dosed mouse assessed as reduction in ERK phosphorylation administered for 3 days and measured at 2 to 24 hrs by Western blot analysis; type: functional, organism-based; details: dose 1-10 mg/kg, time 74-96 hrs
In short: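 A375.X1 xenograft mice were dosed orally at 1, 3, 5 or 10 mg/kg once daily for 3 days. Tumors were collected 2, 8 and 24 h after the last dose, pulverized frozen and resolved by 4–12% SDS-PAGE. p-ERK1/2 and t-ERK1/2 were measured by Western blot and quantified by band intensity, relative to vehicle-treated mice (0 h).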

[19] = tested on: A2058; assay: Antitumor activity against human A2058 cells xenografted in mouse assessed as tumor growth inhibition at 20 mg/kg, po administered every third day for 21 days; type: functional; details: A2058, 504 h, time 21 day, read-out: TGI; in short: as §2
[20] = biological target: Serine/threonine-protein kinase D2 (Homo sapiens, UniProt Q9BZL6); assay: Inhibition of PKD2 (unknown origin)
[21] = biological target: Dual specificity mitogen-activated protein kinase kinase 4 (Homo sapiens, UniProt P45985); assay: Inhibition of MKK4 (unknown origin)
Sequence of Dual specificity mitogen-activated protein kinase kinase 4 (P45985 whole entry): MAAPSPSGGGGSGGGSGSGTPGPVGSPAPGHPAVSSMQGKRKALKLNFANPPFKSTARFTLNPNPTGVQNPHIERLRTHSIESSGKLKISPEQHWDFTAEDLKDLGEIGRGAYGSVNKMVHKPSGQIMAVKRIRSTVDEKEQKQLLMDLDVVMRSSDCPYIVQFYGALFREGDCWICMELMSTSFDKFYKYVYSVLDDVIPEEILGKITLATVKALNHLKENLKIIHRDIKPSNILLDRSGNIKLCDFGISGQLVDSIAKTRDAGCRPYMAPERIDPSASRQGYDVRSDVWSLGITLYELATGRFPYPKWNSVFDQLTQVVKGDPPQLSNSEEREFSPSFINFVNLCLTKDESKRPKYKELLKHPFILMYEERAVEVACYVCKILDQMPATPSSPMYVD

[22] = Antitumor activity against human A375.X1 cells xenografted in mouse assessed as tumor growth inhibition at 20 mg/kg, po administered every third day for 21 days in presence of 4-(2-(1H-indazol-4-yl)-6-((4-(methylsulfonyl)piperazin-1-yl)methyl)thieno[3,2-d]pyrimidin-4-yl)morpholine; type: functional; details: A375.X1, 504 h, time 21 day, read-out: TGI; in short: as §2
[23] = biological target: Macrophage colony-stimulating factor 1 receptor (Homo sapiens, UniProt P07333); assay: Inhibition of Fms (unknown origin)
[24] = tested on: A2058; assay: Inhibition of PI3K/MEK signaling pathway in human A2058 cells assessed as decrease in AKT phosphorylation by incubated for 24 hrs by Western blot analysis; type: cell-based

Sequence of Ephrin type-B receptor 4 (P54760 whole entry): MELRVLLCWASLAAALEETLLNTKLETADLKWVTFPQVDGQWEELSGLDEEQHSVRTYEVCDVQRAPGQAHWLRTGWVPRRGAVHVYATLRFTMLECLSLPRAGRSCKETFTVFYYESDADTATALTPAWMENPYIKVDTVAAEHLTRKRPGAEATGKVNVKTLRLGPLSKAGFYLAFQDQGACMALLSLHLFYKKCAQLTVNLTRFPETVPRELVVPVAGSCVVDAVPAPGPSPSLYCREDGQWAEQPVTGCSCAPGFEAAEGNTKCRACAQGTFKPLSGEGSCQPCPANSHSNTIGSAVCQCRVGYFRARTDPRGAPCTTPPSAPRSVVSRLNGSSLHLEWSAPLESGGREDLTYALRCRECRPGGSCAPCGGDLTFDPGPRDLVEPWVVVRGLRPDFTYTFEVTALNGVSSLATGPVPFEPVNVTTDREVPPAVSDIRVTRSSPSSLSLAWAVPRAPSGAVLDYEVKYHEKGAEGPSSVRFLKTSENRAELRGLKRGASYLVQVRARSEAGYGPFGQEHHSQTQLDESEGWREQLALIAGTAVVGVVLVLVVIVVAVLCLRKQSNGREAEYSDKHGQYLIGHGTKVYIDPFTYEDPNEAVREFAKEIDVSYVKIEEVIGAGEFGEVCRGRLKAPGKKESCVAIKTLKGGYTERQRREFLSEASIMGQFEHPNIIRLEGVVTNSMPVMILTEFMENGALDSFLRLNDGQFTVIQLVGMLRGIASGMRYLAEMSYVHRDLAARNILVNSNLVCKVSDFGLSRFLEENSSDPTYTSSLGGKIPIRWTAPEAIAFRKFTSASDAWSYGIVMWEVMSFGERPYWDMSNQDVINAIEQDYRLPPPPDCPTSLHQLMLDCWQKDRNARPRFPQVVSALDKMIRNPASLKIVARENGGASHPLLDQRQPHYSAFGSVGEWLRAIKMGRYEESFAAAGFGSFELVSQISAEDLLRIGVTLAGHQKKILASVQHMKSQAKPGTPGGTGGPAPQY

- IC50 [1]: > 10 µM
- IC50 [5]: > 10 µM
- IC50 [6]: > 10 µM
- IC50 [11]: > 10 µM
- IC50 [13]: > 10 µM
- IC50 [20]: > 10 µM
- IC50 [21]: > 10 µM
- IC50 [23]: > 10 µM
SMILES: O=C(c1ccc(F)c(F)c1Nc1ccc(I)cc1F)N1CC(O)([C@@H]2CCCCN2)C1 [COBIMETINIB]
- inhibition [2]: Active
- inhibition in vivo at 5 mg/kg [3]: 94%
- Activity [4]: 60%
- inhibition in vivo at 3 mg/kg [7]: 87%
- Activity [8]: 60%
- Activity [9]: Active
- inhibition in vivo at 10 mg/kg [10]: 9%
- inhibition in vivo at 15 mg/kg [12]: 83%
- Activity [14]: 60%
- inhibition in vivo at 3 mg/kg [15]: 69%
- Activity [16]: 60%
- Activity [17]: Active
- Activity [18]: Dose-Dependent Effect
- inhibition in vivo at 20 mg/kg [19]: 34%
- inhibition in vivo at 20 mg/kg [22]: 118%
- inhibition [24]: Active
